Measurements reported in ChEMBL document CHEMBL4014268, “Phenolic Compounds from the Lichen Lobaria orientalis” (J Nat Prod, 2017).
Calls of active or inactive are those of the source.

Legend:
Format in all cases: functional, cell-based
HeLa = test: Cytotoxicity against human HeLa cells at 100 ug/ml by SRB assay
Method in brief: (§1)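 Single-concentration screen at 100 μg/mL against four human cancer lines: HepG2 (liver hepatocellular carcinoma), MCF-7 (breast), NCI-H460 (lung) and HeLa (epithelial carcinoma). Cell viability was read by sulforhodamine B staining, with camptothecin as the positive control.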

HepG2 = test: Cytotoxicity against human HepG2 cells at 100 ug/ml by SRB assay; method in brief: as §1
NCI-H460 = test: Cytotoxicity against human NCI-H460 cells at 100 ug/ml by SRB assay; method in brief: as §1
MCF7 = test: Cytotoxicity against human MCF7 cells at 100 ug/ml by SRB assay; method in brief: as §1

Measured: Activity

COC(=O)/C=C/c1c(OC)cc(C)c(C(=O)OC)c1Oc1c(O)c(C)c(O)c2c1[C@@H](OC)OC2=O
inactive: all assays above

Cc1cc(O)cc(OC(=O)c2c(C)cc(O)cc2O)c1
inactive: all assays above

Cc1cc(O)cc(O)c1C(=O)Oc1cc(O)cc(C)c1C(=O)O
inactive: all assays above

COC(=O)c1c(C)cc(OC)c(CO)c1Oc1c(O)c(C)c(O)c2c1[C@@H](OC)OC2=O
inactive: all assays above

COC(=O)c1c(C)cc(OC)c(/C=C/C(C)=O)c1Oc1c(O)c(C)c(O)c2c1[C@@H](OC)OC2=O
inactive: all assays above

COc1cc(C)c2c3c1CO[C@H]1OC(=O)c4c(O)c(C)c(c(c41)O3)OC2=O
inactive: all assays above

COc1cc(C)c2c(c1C=O)Oc1c(c(C)c(O)c3c1[C@@H](OC)OC3=O)OC2=O
inactive: all assays above
